Assay results as given in the M2OR odorant receptor database.

How the values were obtained:
Details in all cases: stereoisomer not certain
[1] = molecular target: OR11H1 (Homo sapiens) (UniProt Q8NG94)
In short: (§1)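 Whether a receptor–molecule pair is responsive (active) rests on the original authors' judgment that its measured signal was statistically different from baseline. Pairs without that judgment are non-responsive (inactive). Sources used varied assay methods, commonly transient luciferase assays in mammalian cell lines.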

[2] = molecular target: OR11H12 (Homo sapiens) (UniProt B2RN74)
OR11H12 (Homo sapiens), sequence (B2RN74 whole entry): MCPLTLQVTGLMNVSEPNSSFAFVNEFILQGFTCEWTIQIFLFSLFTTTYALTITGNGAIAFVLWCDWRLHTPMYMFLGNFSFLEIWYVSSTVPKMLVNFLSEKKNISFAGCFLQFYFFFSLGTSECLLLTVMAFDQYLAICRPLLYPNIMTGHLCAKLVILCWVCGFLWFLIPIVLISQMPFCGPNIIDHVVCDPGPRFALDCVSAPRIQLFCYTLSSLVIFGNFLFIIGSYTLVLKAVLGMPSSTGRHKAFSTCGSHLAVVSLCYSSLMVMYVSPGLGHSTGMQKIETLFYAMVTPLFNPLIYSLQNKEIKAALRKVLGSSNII
In short: as §1

[3] = molecular target: OR11H2 (Homo sapiens) (UniProt Q8NH07)
OR11H2 (Homo sapiens), sequence (Q8NH07 whole entry): as the sequence (B2RN74 whole entry) above, with Q7H, T33S, T49I, W68R, C156Y, M181K, R199L, S269P counted along it
In short: as §1

[4] = molecular target: OR11H4 (Homo sapiens) (UniProt Q8NGC9)
OR11H4 (Homo sapiens), sequence (Q8NGC9 whole entry): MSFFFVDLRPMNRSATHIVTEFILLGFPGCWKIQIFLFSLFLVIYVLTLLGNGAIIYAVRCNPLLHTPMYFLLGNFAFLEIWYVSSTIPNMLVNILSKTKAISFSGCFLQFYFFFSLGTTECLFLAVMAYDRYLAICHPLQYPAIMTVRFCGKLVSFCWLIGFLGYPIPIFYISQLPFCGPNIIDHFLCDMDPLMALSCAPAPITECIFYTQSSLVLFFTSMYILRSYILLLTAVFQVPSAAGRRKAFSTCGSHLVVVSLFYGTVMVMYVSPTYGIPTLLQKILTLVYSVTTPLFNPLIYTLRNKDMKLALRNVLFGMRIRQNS
In short: as §1

[5] = molecular target: OR11H6 (Homo sapiens) (UniProt Q8NGC7)
OR11H6 (Homo sapiens), sequence (Q8NGC7 whole entry): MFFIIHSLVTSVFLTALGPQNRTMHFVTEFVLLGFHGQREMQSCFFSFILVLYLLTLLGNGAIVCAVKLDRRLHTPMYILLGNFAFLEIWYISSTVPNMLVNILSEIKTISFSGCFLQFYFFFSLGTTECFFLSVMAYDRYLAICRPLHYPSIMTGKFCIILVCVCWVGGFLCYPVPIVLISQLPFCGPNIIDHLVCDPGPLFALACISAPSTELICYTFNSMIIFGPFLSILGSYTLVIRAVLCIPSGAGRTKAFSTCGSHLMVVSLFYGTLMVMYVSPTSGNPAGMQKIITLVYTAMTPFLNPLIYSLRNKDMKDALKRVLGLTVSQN
In short: as §1

[6] = molecular target: OR11L1 (Homo sapiens) (UniProt Q8NGX0)
OR11L1 (Homo sapiens), sequence (Q8NGX0 whole entry): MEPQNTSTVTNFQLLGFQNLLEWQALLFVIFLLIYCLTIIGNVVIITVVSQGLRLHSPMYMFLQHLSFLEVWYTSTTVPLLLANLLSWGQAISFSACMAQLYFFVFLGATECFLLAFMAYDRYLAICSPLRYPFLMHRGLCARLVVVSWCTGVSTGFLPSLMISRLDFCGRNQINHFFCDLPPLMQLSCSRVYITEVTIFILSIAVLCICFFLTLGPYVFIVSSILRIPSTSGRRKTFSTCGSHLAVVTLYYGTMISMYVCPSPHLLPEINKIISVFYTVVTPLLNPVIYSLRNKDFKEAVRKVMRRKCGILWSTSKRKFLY
In short: as §1

[7] = molecular target: OR12D2 (Homo sapiens) (UniProt P58182)
OR12D2 (Homo sapiens), sequence (P58182 whole entry): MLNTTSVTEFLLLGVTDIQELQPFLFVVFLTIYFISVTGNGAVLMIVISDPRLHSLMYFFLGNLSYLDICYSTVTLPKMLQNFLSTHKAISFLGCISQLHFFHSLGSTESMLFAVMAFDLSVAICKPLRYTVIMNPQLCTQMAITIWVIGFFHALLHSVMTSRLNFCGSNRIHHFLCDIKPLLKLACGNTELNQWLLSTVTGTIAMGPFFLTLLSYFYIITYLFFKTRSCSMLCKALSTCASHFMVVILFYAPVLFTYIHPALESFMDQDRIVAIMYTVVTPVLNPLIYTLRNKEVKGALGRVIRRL
In short: as §1

[8] = molecular target: OR12D3 (Homo sapiens) (UniProt Q9UGF7)
OR12D3 (Homo sapiens), sequence (Q9UGF7 whole entry): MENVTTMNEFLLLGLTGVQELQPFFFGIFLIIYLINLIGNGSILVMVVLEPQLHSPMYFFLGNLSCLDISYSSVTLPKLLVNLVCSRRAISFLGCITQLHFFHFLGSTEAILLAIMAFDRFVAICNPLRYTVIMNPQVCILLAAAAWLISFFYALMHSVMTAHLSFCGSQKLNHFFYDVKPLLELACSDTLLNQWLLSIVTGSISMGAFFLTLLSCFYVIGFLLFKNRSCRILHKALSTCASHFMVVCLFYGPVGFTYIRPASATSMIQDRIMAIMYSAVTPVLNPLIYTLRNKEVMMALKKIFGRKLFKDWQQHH
In short: as §1

[9] = molecular target: OR11H7 (Homo sapiens) (UniProt Q8NGC8)
OR11H7 (Homo sapiens), sequence (Q8NGC8 whole entry): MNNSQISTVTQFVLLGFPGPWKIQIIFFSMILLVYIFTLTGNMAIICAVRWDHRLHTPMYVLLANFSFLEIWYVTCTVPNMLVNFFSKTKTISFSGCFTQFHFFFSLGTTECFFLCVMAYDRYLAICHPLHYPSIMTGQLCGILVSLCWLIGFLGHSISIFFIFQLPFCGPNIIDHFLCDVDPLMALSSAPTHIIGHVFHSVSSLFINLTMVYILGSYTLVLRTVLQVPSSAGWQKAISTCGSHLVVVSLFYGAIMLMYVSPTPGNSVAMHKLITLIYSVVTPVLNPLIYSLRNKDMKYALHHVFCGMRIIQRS
In short: as §1

[10] = molecular target: OR12D1 (Homo sapiens) (UniProt P0DN82)
OR12D1 (Homo sapiens), sequence (P0DN82 as listed by the source): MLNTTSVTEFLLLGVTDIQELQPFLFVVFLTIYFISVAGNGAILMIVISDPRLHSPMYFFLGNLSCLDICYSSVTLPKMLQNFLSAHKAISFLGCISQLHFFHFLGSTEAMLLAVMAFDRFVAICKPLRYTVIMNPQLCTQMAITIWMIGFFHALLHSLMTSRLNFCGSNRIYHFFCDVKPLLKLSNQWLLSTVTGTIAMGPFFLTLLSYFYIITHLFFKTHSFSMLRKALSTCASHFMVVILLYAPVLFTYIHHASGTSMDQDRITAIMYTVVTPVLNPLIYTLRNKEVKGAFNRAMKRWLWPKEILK
In short: as §1

Measured: odorant receptor agonist call;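 note: active if original authors judged signal statistically different from baseline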

OR11H1 (Homo sapiens), sequence (Q8NG94 whole entry): as the sequence (B2RN74 whole entry) above, with T33S, W68R, C156Y, V240M counted along it

C=CCOC(=O)Cc1ccccc1
inactive: [1] | [2] | [3] | [4] | [5] | [6] | [7] | [8]

Cc1c([N+](=O)[O-])c(C)c([N+](=O)[O-])c(C(C)(C)C)c1[N+](=O)[O-]
inactive: [1] | [2] | [3] | [4] | [5] | [9] | [6] | [10] | [7] | [8]
